# Assay results reported in PubChem BioAssay AID504485 (Sanford-Burnham Center for Chemical Genomics, 2011).
# The source made the active and inactive calls.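 How the source made its calls: active means mean IC50 at or below 20 µM; inactive means the rest.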
# System: 697 B-cell NF-kB luciferase, PMA/ionomycin, 16 h
# Assay: stimulated NF-kB reporter signal decrease, 697 cells – cell-based, luminescence, B-cell NF-kB inhibitor project, SAR follow-up (AID 504485)
# How it was run: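 Technique: luciferase luminescence with SteadyGlo reagent / Assay system: human 697 B-cell line with NF-kB-driven luciferase reporter / Timing: 1 h pretreatment, 16 h stimulation, 37 °C / Reagent: PMA plus ionomycin stimulation of NF-kB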
row,Structure (SMILES),IC50
1,CCN(CC)C(=O)CCc1nc(-c2ccc(C(C)(C)C)cc2)no1,58.4 µM (inactive)
2,Cc1ccc(-c2nc(CSCC(=O)NCc3ccco3)c(C)o2)cc1,> 79 µM (inactive)
3,CCOc1ccc(-c2nc(CSCC(=O)NC3CC3)c(C)o2)cc1,0.19 µM
4,CNC(=O)CCc1nc(-c2ccc(C(C)(C)C)cc2)no1,< 0.16 µM
5,Cc1oc(-c2ccc(OC(F)(F)F)cc2)nc1CSCC(=O)NC1CC1,2.23 µM
6,CCc1ccc(-c2noc(CCC(=O)NC(C)CC)n2)cc1 (stereo not drawn),> 79 µM (inactive)
7,CCOc1ccc(-c2nc(CSCC(=O)NCC3CC3)c(C)o2)cc1,1.32 µM
8,CCCCc1ccc(-c2noc(CCC(=O)NC(C)CC)n2)cc1 (stereo not drawn),0.67 µM
9,CCc1ccc(-c2noc(CCC(=O)NC)n2)cc1,> 79 µM (inactive)
10,CC(C)c1ccc(-c2noc(CCC(=O)NC(C)(C)C)n2)cc1,26.9 µM (inactive)
11,CCOc1ccccc1-c1nc(CSCC(=O)NC2CC2)c(C)o1,> 79 µM (inactive)
12,CCCOc1ccc(-c2nc(CSCC(=O)NC3CC3)c(C)o2)cc1,< 0.15 µM
13,CCNC(=O)CCc1nc(-c2c(Cl)cccc2Cl)no1,> 79 µM (inactive)
14,CCOc1cccc(-c2nc(CSCC(=O)NC3CC3)c(C)o2)c1,> 79 µM (inactive)
15,CCNC(=O)CCc1nc(-c2ccccc2)no1,> 79 µM (inactive)
16,CCOc1ccc(-c2nc(CSCC(=O)O)c(C)o2)cc1,< 0.15 µM
17,Cc1oc(-c2ccc(C(F)(F)F)cc2)nc1CSCC(=O)O,0.97 µM
18,CCNC(=O)CCc1nc(-c2ccccc2Cl)no1,> 79 µM (inactive)
19,CNC(=O)CCc1nc(-c2ccc(C(C)C)cc2)no1,0.21 µM
20,CCCCOc1ccc(-c2nc(CSCC(=O)NC3CC3)c(C)o2)cc1,0.24 µM
21,Cc1oc(-c2ccc(C(F)(F)F)cc2)nc1CSCC(=O)NC1CC1,15.7 µM
22,CCCCc1ccc(-c2noc(CCC(=O)NC(C)(C)C)n2)cc1,2.31 µM
23,COC(=O)CCc1nc(-c2ccc(C(C)(C)C)cc2)no1,< 0.16 µM
24,CNC(=O)CCc1nc(-c2ccccc2)no1,> 79 µM (inactive)

row,Structure (SMILES),IC50
1,CCOc1ccc(-c2nc(CSCC(=O)NC(C)(C)C)c(C)o2)cc1,60.5 µM (inactive)
2,CCCCc1ccc(-c2noc(CCC(=O)NC3CC3)n2)cc1,0.21 µM
3,Cc1oc(-c2ccc(OC(F)(F)F)cc2)nc1CSCC(=O)O,0.24 µM
4,COc1cccc(-c2cc(=O)c3cc(NC(=O)c4ccc(N(C)C)cc4)ccc3[nH]2)c1,> 79 µM (inactive)
5,CCNC(=O)CCc1nc(-c2cccc(F)c2)no1,> 79 µM (inactive)
6,CCOc1ccc(-c2nc(CSCC(N)=O)c(C)o2)cc1,< 0.15 µM
7,CC(C)Nc1ccc(C(CC(=O)O)NC(=O)c2ccccc2)cc1[N+](=O)[O-] (stereo not drawn),> 79 µM (inactive)
8,CCCOc1ccc(-c2nc(CSCC(=O)NCc3ccco3)c(C)o2)cc1,0.17 µM
9,CCCCc1ccc(-c2noc(CCC(=O)NC)n2)cc1,0.2 µM
10,CCC(C)NC(=O)CCc1nc(-c2ccccc2)no1 (stereo not drawn),> 79 µM (inactive)
11,CCOc1ccc(-c2nc(CSCC(=O)NC)c(C)o2)cc1,0.33 µM
12,Cc1oc(-c2ccccc2)nc1CSCC(=O)NCc1ccco1,> 79 µM (inactive)
13,CCOc1ccc(-c2nc(CSCC(=O)N(C)C)c(C)o2)cc1,> 79 µM (inactive)
14,CCc1ccc(-c2noc(CCC(=O)NC3CC3)n2)cc1,> 79 µM (inactive)
15,COc1cccc(-c2cc(=O)c3cc(NC(=O)c4ccccc4)ccc3[nH]2)c1,> 79 µM (inactive)
16,CCCCOc1ccc(-c2nc(CSCC(=O)O)c(C)o2)cc1,0.18 µM
17,CCNC(=O)CCc1nc(-c2ccccc2C)no1,> 79 µM (inactive)
18,COc1ccc(C(=O)Nc2ccc3[nH]c(-c4cccc(OC)c4)cc(=O)c3c2)cc1,> 79 µM (inactive)
19,CCc1ccc(-c2nc(CSCC(=O)NCc3ccco3)c(C)o2)cc1,49.4 µM (inactive)
20,CCNC(=O)CCc1nc(-c2ccc(C(C)C)cc2)no1,0.32 µM
21,O=C(CCc1nc(-c2ccccc2)no1)NC1CC1,> 79 µM (inactive)
22,CC(C)(C)c1ccc(-c2noc(CCC(=O)NC3CCC3)n2)cc1,0.41 µM
23,CCCOc1ccc(-c2nc(CSCC(=O)O)c(C)o2)cc1,< 0.15 µM
24,CCOC(=O)CC(NC(=O)c1ccc(Br)cc1)c1ccc(F)c([N+](=O)[O-])c1 (stereo not drawn),36.8 µM (inactive)

# More lines, now with the values ahead:
row,IC50,Structure (SMILES)
1,0.49 µM,CCC(C)NC(=O)CCc1nc(-c2ccc(C(C)(C)C)cc2)no1 (stereo not drawn)
2,> 79 µM (inactive),CCOc1ccc(-c2nc(CSCC(=O)N3CCOCC3)c(C)o2)cc1
3,3.23 µM,CCOc1ccc(-c2nc(CSCC(=O)NC3CCC3)c(C)o2)cc1
4,0.26 µM,CC(C)c1ccc(-c2noc(CCC(=O)NC3CC3)n2)cc1
5,> 79 µM (inactive),CCOc1ccccc1-c1nc(CSCC(=O)O)c(C)o1
6,0.48 µM,CCc1ccc(-c2nc(CSCC(=O)NC3CC3)c(C)o2)cc1
7,> 79 µM (inactive),CCOc1ccc(-c2nc(CSCC(=O)NC3CC3)c(-c3ccccc3)o2)cc1
8,< 0.15 µM,C#CCNC(=O)CSCc1nc(-c2ccc(OCC)cc2)oc1C
9,29.5 µM (inactive),COc1ccc(-c2nc(CSCC(=O)NCc3ccco3)c(C)o2)cc1
10,0.06 µM,CC(C)(C)c1ccc(-c2noc(CCC(=O)NC3CC3)n2)cc1
11,16.2 µM,Cc1ccc(-c2nc(CSCC(=O)NC3CC3)c(C)o2)cc1
12,> 79 µM (inactive),CCNC(=O)CCc1nc(-c2cccc(OC)c2)no1
13,> 79 µM (inactive),CC(C)(C)NC(=O)CCc1nc(-c2ccccc2)no1
14,> 79 µM (inactive),CCNC(=O)CCc1nc(-c2ccc(OCC)cc2)no1
15,> 79 µM (inactive),O=C(O)CCc1nc(-c2ccccc2)no1
16,0.21 µM,CCOc1ccc(-c2nc(CSCC(=O)NCc3ccco3)c(C)o2)cc1
17,> 79 µM (inactive),CCc1ccc(-c2nc(CSCC(=O)NC3CC3)c(-c3ccccc3)o2)cc1
18,0.22 µM,CCCCc1ccc(-c2noc(CCC(=O)NCC)n2)cc1
19,0.03 µM,CCNC(=O)CCc1nc(-c2ccc(C(C)(C)C)cc2)no1
20,> 79 µM (inactive),CCNC(=O)CCc1nc(-c2cccc(C)c2)no1
21,> 79 µM (inactive),CCNC(=O)CCc1nc(-c2ccc(CC)cc2)no1
22,41.5 µM (inactive),CN(C)C(=O)CCc1nc(-c2ccc(C(C)(C)C)cc2)no1
23,34 µM (inactive),CCOc1ccc(-c2noc(CCC(=O)O)n2)cc1
24,0.26 µM,CCCCOc1ccc(-c2nc(CSCC(=O)NCc3ccco3)c(C)o2)cc1
25,29.2 µM (inactive),COc1ccc(-c2nc(CSCC(=O)NC3CC3)c(C)o2)cc1
26,0.19 µM,CC(C)(C)c1ccc(-c2noc(CCC(=O)O)n2)cc1
27,> 79 µM (inactive),CCc1ccc(-c2noc(CCC(=O)NC(C)(C)C)n2)cc1
28,7.96 µM,CCC(C)NC(=O)CCc1nc(-c2ccc(C(C)C)cc2)no1 (stereo not drawn)
29,> 79 µM (inactive),Cc1oc(-c2ccccc2)nc1CSCC(=O)NC1CC1
30,< 0.16 µM,CC(C)(C)c1ccc(-c2noc(CCC(N)=O)n2)cc1
